Measurements published in paper PMC4475435 (Clinical therapeutics, 2015).
Like-named read-outs stand apart in the source and are kept apart here. Marks after values point to notes of the source that are not given here.

How the values were obtained:
[1] = cited from earlier work
[2] = Population-based PK model; format: in vivo, human
In short: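 Matched case-control: overweight/obese children (≥85th percentile, CDC charts) vs normal-weight controls matched on age (±1 y), SCr (±0.4 mg/dL), nephrotoxic co-medication and ICU stay; 389 serum levels, mostly drawn after third dose, with full dosing history. One-compartment first-order model, FOCE with interaction; age and SCr on CL; weight on Vd, weight^0.75 on CL; MAP Bayesian POSTHOC individual estimates; 1000-replicate bootstrap 95% CIs.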

[3] = weight used: Weight, cited from earlier work
[4] = 4 normal-weight adults (Weight <115% IW), 25–30 y, weight used: Weight, SD
[5] = 6 morbidly obese adults (Weight >190% IW), 27–37 y, weight used: Weight, SD
[6] = 6 morbidly obese adults, 27–37 y, weight used: IW, SD
[7] = 24 morbidly obese adults (Weight >190% IW), 41 (7) y, weight used: Weight, SD
[8] = 24 morbidly obese adults, weight used: IW, SD
[9] = 24 normal-weight adults, weight used: IW, SD
[10] = bootstrap analysis of 1000 replicates
[11] = obese and overweight children compared with those with normal weight
[12] = overweight/obese cases versus normal-weight controls, 87 matched pairs
[13] = 18 overweight children, age 5, 0.5–18 y

CN[C@H](CC(C)C)C(=O)N[C@H]1C(=O)N[C@@H](CC(N)=O)C(=O)N[C@H]2C(=O)N[C@H]3C(=O)N[C@H](C(=O)N[C@H](C(=O)O)c4cc(O)cc(O)c4-c4cc3ccc4O)[C@H](O)c3ccc(c(Cl)c3)Oc3cc2cc(c3O[C@@H]2O[C@H](CO)[C@@H](O)[C@H](O)[C@H]2O[C@H]2C[C@](C)(N)[C@H](O)[C@H](C)O2)Oc2ccc(cc2Cl)[C@H]1O [vancomycin]
Clearance, Mean (SD) or Median (Range) [1, 4]: 0.065 (0.004) L/kg/h | Vd, Mean (SD) or Median (Range) [1, 4]: 0.39 (0.06) L/kg | Clearance, Mean (SD) or Median (Range) [1, 5]: 0.066 (0.01) L/kg/h | Vd, Mean (SD) or Median (Range) [1, 5]: 0.26 (0.03) L/kg | Clearance, Mean (SD) or Median (Range) [1, 6]: 0.174 (0.04) L/kg/h | Vd, Mean (SD) or Median (Range) [1, 6]: 0.68 (0.07) L/kg | Clearance, Mean (SD) or Median (Range) [1, 7]: 0.072 (0.012) L/kg/h | Vd, Mean (SD) or Median (Range) [1, 7]: 0.32 (0.05) L/kg | Clearance, Mean (SD) or Median (Range) [1, 8]: 0.186 (0.042) L/kg/h | Vd, Mean (SD) or Median (Range) [1, 8]: 0.83 (0.08) L/kg | Clearance, Mean (SD) or Median (Range) [1, 9]: 0.06 (0.024) L/kg/h | Vd, Mean (SD) or Median (Range) [1, 9]: 0.64 (0.26) L/kg | Vd, Mean (SD) or Median (Range) ([1]; 37 underweight adults (Weight <80% IW), weight used: IW, 95% CI 0.55–0.68): 0.62 (0.55–0.68 ^‡) L/kg | Clearance, Mean (SD) or Median (Range) ([1]; 107 obese adults (Weight >120% LBM), weight used: Weight, range of means): 0.0366–0.051 ^† L/kg/h | Vd, Mean (SD) or Median (Range) ([1]; 108 obese adults (Weight >130% IW), weight used: IW, 95% CI 0.82–0.97): 0.89 (0.82–0.97 ^‡) L/kg | Vd, Mean (SD) or Median (Range) ([1]; 108 obese adults (Weight >130% IW), weight used: Weight, 95% CI 0.52–0.59): 0.56 (0.52–0.59 ^‡) L/kg | θ1, Median Bootstrap Estimate (95% CI) [2, 10]: 0.572 (0.514–0.632) | θ2, Median Bootstrap Estimate (95% CI) [2, 10]: 0.285 (0.268–0.304) | θ3, Median Bootstrap Estimate (95% CI) [2, 10]: 0.291 (0.165–0.395) | θ4, Median Bootstrap Estimate (95% CI) [2, 10]: 0.742 (0.194–1.263) | θ1, population estimate: Vd (L) = θ1 × Weight (kg) ([2]; final population PK model, 174 participants, 389 concentrations): 0.574 | decrease of weight-adjusted CL [2, 11]: 10.8% | decrease of weight-adjusted Vd [2, 11]: 2.2% | mean CL, based on weight, for cases lower than controls by [2, 12]: 0.233 mL/min/kg | mean Vd, based on weight, for cases lower than controls by [2, 12]: 0.012 L/kg | Clearance, Mean (SD) or Median (Range) ([3]; 13 underweight children): 0.18 (0.09) L/kg/h | Vd, Mean (SD) or Median (Range) ([3]; 13 underweight children): 0.97 (0.54) L/kg | Clearance, Mean (SD) or Median (Range) [3, 13]: 0.16 (0.05) L/kg/h | Vd, Mean (SD) or Median (Range) [3, 13]: 0.81 (0.37) L/kg | Clearance, Mean (SD) or Median (Range) ([3]; 31 normal-weight children): 0.2 (0.08) L/kg/h | Vd, Mean (SD) or Median (Range) ([3]; 31 normal-weight children): 1 (0.35) L/kg
